Laboratory results from ChEMBL document CHEMBL1151771, “Lanostane-type triterpenes from the mushroom Astraeus pteridis with antituberculosis activity” (J Nat Prod, 2008).
Values after ≈ are worked out from the molar mass of the structure shown.

How the values were obtained:
[1] = system: Mycobacterium tuberculosis; assay: Antimicrobial activity against Mycobacterium tuberculosis H37Rv by Alamar blue assay; format: functional
Summary of the method: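 M. tuberculosis H37Rv (ATCC27294) in microplate Alamar Blue assay, fluorescence read-out. MIC taken as lowest concentration giving 90% fluorescence reduction relative to controls. Rifampin run in each test as positive quality control.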

Vero = assay: Cytotoxicity against african green monkey Vero cells upto 100 uM; format: cell-based; conditions: chlorocebus sabaeus
Summary of the method: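 Vero cells (ATCC CCL-81) tested with a nonradioactive cell proliferation (CellTiter 96) assay. IC50 taken as the reciprocal dilution giving 50% inhibition of Vero cells.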

## C[C@H]([C@@H]1CC[C@H](C)C(=O)O1)[C@H]1CC[C@@]2(C)C3=C(CC[C@]12C)[C@@]1(C)CCC(=O)C(C)(C)[C@@H]1CC3 [ASTRAHYGRONE]
[1]
  MIC: 64 µg/mL (≈ 141 µM)
Vero
  Activity: Non-toxic

## C[C@H]([C@@H]1CC[C@H](C)C(=O)O1)[C@H]1CC[C@@]2(C)C3=C(CC[C@]12C)[C@@]1(C)CC[C@@H](O)C(C)(C)[C@@H]1CC3
[1]
  MIC: 58 µg/mL (≈ 127 µM)
Vero
  Activity: Non-toxic

## C[C@H]([C@@H]1CC[C@H](C)[C@@H](O)O1)[C@H]1CC[C@@]2(C)C3=C(CC[C@]12C)[C@@]1(C)CCC(=O)C(C)(C)[C@@H]1CC3 [ASTRAPTERIDONE]
[1]
  MIC: > 64 µg/mL
Vero
  Activity: Non-toxic

## C[C@H]([C@@H]1CC[C@H](C)[C@@H](O)O1)[C@H]1CC[C@@]2(C)C3=C(CC[C@]12C)[C@@]1(C)CC[C@@H](O)C(C)(C)[C@@H]1CC3
[1]
  MIC: 34 µg/mL (≈ 74.1 µM)
Vero
  Activity: Non-toxic

## C[C@H]([C@@H]1CC[C@H](C)[C@@H](O)O1)[C@H]1CC[C@@]2(C)C3=C(CC[C@]12C)[C@@]1(C)CC[C@H](O)C(C)(C)[C@@H]1CC3 [ASTRAPTERIDIOL]
[1]
  MIC: > 64 µg/mL
Vero
  Activity: Non-toxic
